Measured values reported in ChEMBL document CHEMBL4312030, “Synthesis, biological evaluation, and docking study of indole aryl sulfonamides as aromatase inhibitors” (Eur J Med Chem, 2020).
The source made the active and inactive calls. The rule behind the calls is not given here.

Tests used:
Aromatase [1] = molecular target: T1, Aromatase (Homo sapiens, UniProt P11511); assay: Inhibition of recombinant human aromatase at 1 uM preincubated for 10 mins followed by substrate and beta-NADP+ addition and measured for 60 mins by fluorimetric assay relative to letrozole; settings: 1 h
T1 sequence (P11511 whole entry): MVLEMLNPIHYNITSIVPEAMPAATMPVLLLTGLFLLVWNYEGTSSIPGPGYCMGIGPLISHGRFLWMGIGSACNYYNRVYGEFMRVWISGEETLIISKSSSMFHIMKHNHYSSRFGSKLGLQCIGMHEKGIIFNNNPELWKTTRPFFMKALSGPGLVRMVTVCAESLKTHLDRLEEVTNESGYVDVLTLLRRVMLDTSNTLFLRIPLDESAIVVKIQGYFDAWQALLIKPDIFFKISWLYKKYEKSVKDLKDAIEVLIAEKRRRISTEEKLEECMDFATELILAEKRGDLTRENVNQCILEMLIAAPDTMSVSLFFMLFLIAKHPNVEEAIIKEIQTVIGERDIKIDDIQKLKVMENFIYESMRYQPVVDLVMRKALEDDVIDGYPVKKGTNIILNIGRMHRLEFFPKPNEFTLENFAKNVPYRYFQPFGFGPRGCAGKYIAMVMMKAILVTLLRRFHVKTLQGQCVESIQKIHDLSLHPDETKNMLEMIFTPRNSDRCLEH
In short: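 Fluorimetric kit assay with recombinant human aromatase plus NADPH generating system; compounds at 1 µM final (from 5X in ACN; solvent 0.5% ACN), preincubated 10 min at 37°C.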

Aromatase [2] = molecular target: T1, Aromatase; assay: Inhibition of recombinant human aromatase preincubated for 10 mins followed by substrate and beta-NADP+ addition and measured for 60 mins by fluorimetric assay
In short: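 Recombinant human aromatase with NADPH generating system, preincubated 10 min at 37°C with inhibitor at 0.01-100 µM final (5X stocks 0.05-500 µM in ACN). Fluorogenic substrate/β-NADP+ added; fluorescence Ex/Em 488/527 nm kinetic 60 min. IC50 from fitted multi-point dose-response curves; mean of triplicate ± RSD.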

MCF7 [3] = assay: Cytotoxicity against human MCF7 cells assessed as reduction in cell viability at 100 uM after 24 to 72 hrs by MTT assay; type: functional, cell-based
In short: (§1)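 MCF7 cells in DMEM high glucose with 10% FBS, 1% pen/strep, seeded 1x10⁴/well, adhered 24 h, then treated 0-250 µM for 24, 48 or 72 h. MTT (1 mg/ml, 1:10 in fresh medium) 4 h at 37°C, 5% CO₂; formazan dissolved in DMSO, OD 540 nm. Expressed as % of DMSO-treated cells (final DMSO <0.2%); three experiments in triplicate (n=9).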

MCF7 [4] = assay: Cytotoxicity against human MCF7 cells assessed as LDH release up to 250 uM after 24 hrs by CytoTox 96 Non-Radioactive assay relative to control; type: functional
In short: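 MCF7 cells (DMEM high glucose, 10% FBS, 1% pen/strep) seeded 1x10⁴/well, adhered 24 h, then exposed to 0-250 µM for 24 h. Supernatants centrifuged 450xg 4 min; LDH measured by 30-min coupled INT-to-formazan reaction, absorbance 490 and 690 nm. %LDH released = [(A490–B690)/(C–B)]×100, C = positive control cell lysate.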

MCF7 [5] = assay: Cytotoxicity against human MCF7 cells assessed as cell metabolic activity after 24 hrs by MTT assay relative to control; type: functional; in short: as §1
MCF7 [6] = assay: Cytotoxicity against human MCF7 cells assessed as cell metabolic activity at 10 uM after 48 hrs by MTT assay relative to control; type: functional; in short: as §1
MCF7 [7] = assay: Cytotoxicity against human MCF7 cells assessed as cell metabolic activity at 250 uM after 24 hrs by MTT assay relative to control; type: functional; in short: as §1
MCF7 [8] = assay: Cytotoxicity against human MCF7 cells assessed as active metabolizing cells at 100 uM after 48 hrs by MTT assay relative to control; type: functional; in short: as §1
MCF7 [9] = assay: Cytotoxicity against human MCF7 cells assessed as active metabolizing cells at 250 uM after 48 hrs by MTT assay relative to control; type: functional; in short: as §1
MCF7 [10] = assay: Cytotoxicity against human MCF7 cells assessed as reduction in cell viability after 72 hrs by MTT assay; type: functional, cell-based; in short: as §1

Cc1ccc(S(=O)(=O)NCCc2c[nH]c3ccccc23)cc1[N+](=O)[O-]
inhibition at 1 µM (Aromatase [1]): 30.6%

O=S(=O)(Cc1ccccc1)NCCc1c[nH]c2ccccc12
inhibition at 1 µM (Aromatase [1]): 75.2% | IC50 (Aromatase [2]): 0.75 µM | inhibition (MCF7 [3]): Active | Activity (MCF7 [4]): 35 - 40% | Activity (MCF7 [5]): 45% | Activity (MCF7 [6]): 40 - 45%

Cc1ccc(S(=O)(=O)NCc2ccc3[nH]ccc3c2)cc1
inhibition at 1 µM (Aromatase [1]): 33.4%

O=S(=O)(NCCc1c[nH]c2ccccc12)c1ccccc1
inhibition at 1 µM (Aromatase [1]): 110% | IC50 (Aromatase [2]): 0.2 µM | inhibition (MCF7 [3]): Active | Activity (MCF7 [4]): 35 - 40% | Activity (MCF7 [5]): 45% | Activity (MCF7 [6]): 40 - 45%

Cc1ccc(S(=O)(=O)Nc2ccc3[nH]ccc3c2)cc1[N+](=O)[O-]
inhibition at 1 µM (Aromatase [1]): 12.8%

O=S(=O)(Cc1ccccc1)Nc1ccc2cc[nH]c2c1
inhibition at 1 µM (Aromatase [1]): 15.3%

Cc1ccc(S(=O)(=O)Nc2ccc3cc[nH]c3c2)cc1
inhibition at 1 µM (Aromatase [1]): 83.2% | IC50 (Aromatase [2]): 0.49 µM | Activity (MCF7 [7]): 36.63% | Activity (MCF7 [8]): 20.78% | Activity (MCF7 [9]): 22.08% | inhibition (MCF7 [10]): Dose-dependent effect | Activity (MCF7 [4]): 35 - 40% | Activity (MCF7 [5]): 45% | Activity (MCF7 [6]): 40 - 45%

O=[N+]([O-])c1cccc(S(=O)(=O)Nc2ccc3cc[nH]c3c2)c1
inhibition at 1 µM (Aromatase [1]): 18.6%

N#Cc1ccc(S(=O)(=O)NCCc2c[nH]c3ccccc23)c(Cl)c1
inhibition at 1 µM (Aromatase [1]): 19.7%

O=S(=O)(Cc1ccccc1)NCc1ccc2[nH]ccc2c1
inhibition at 1 µM (Aromatase [1]): 16.4%

Cc1ccc(S(=O)(=O)NCCc2c[nH]c3ccccc23)cc1
inhibition at 1 µM (Aromatase [1]): 43.5%

O=S(=O)(NCc1ccc2[nH]ccc2c1)c1ccccc1
inhibition at 1 µM (Aromatase [1]): 20.7%

O=S(=O)(Cc1ccccc1)Nc1ccc2[nH]ccc2c1
inhibition at 1 µM (Aromatase [1]): 129% | IC50 (Aromatase [2]): 0.16 µM | Activity (MCF7 [7]): 38.62% | Activity (MCF7 [8]): 19.53% | Activity (MCF7 [9]): 20.08% | inhibition (MCF7 [10]): Dose-dependent effect | Activity (MCF7 [4]): 35 - 40% | Activity (MCF7 [5]): 45% | Activity (MCF7 [6]): 40 - 45%
